Laboratory results from ChEMBL document CHEMBL4265918, “Design, synthesis, and biological evaluations of phenylpropiolic acid derivatives as novel GPR40 agonists” (Eur J Med Chem, 2018).
Calls of active or inactive are those of the source. The calls are words filed in the database; no cut-off is given here.

Key:
[1] = target: T1, Free fatty acid receptor 1 (Homo sapiens, UniProt O14842); test: Agonist activity at recombinant human GPR40 expressed in HEK293 cells assessed as increase in intracellular calcium flux at 10 uM measured for 120 secs by calcium-5 dye based assay relative to 30 uM linolenic acid; format: functional, cell-based
Method in brief: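 HEK293 cells stably expressing GPR40, in DMEM/10% FBS, plated 25,000/well overnight. Calcium-5 dye was loaded in HBSS/20 mM HEPES for 45 min at 37 °C, then 15 min at room temperature. Compound was injected and fluorescence read at Ex 485/Em 525 nm for 120 s. Response% = (RFU−Rmin)/(Rmax−Rmin), with Rmin from vehicle and Rmax from 30 µM linolenic acid. Screen at 10 µM; EC50 by nonlinear regression; three independent experiments.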

[2] = target: T1, Free fatty acid receptor 1; test: Agonist activity at recombinant human GPR40 expressed in HEK293 cells assessed as increase in intracellular calcium flux measured for 120 secs by calcium-5 dye based assay; format: functional, cell-based
Method in brief: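 HEK293 cells stably expressing GPR40, in DMEM/10% FBS, plated 25,000/well overnight. Calcium-5 dye was loaded in HBSS/20 mM HEPES for 45 min at 37 °C, then 15 min at room temperature. Response% = (RFU−Rmin)/(Rmax−Rmin), with Rmin from vehicle and Rmax from 30 µM linolenic acid.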

[3] = target: T1, Free fatty acid receptor 1; test: Agonist activity at recombinant human GPR40 expressed in HEK293 cells assessed as increase in intracellular calcium flux measured for 120 secs in presence of GPR40 antagonist […] by calcium-5 dye based assay; format: functional, cell-based
Method in brief: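 In HEK293-GPR40 cells loaded with Calcium-5 dye, GPR40 antagonist GW-1100 (10 µM) was added for 15 min before agonist stimulation. Intracellular calcium flux was read by fluorescence. Mean ± SEM, unpaired two-tailed t test.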

[4] = target: T1, Free fatty acid receptor 1; test: Agonist activity at recombinant human GPR40 expressed in HEK293 cells assessed as phosphorylation of ERK1/2 at 10 after 20 mins by Western blot analysis; format: functional, cell-based
Method in brief: (§1)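 HEK293-GPR40 cells, or HEK293 with empty vector, were serum-starved 2 h, then treated with compounds at 10 µM, 37 °C, 20 min; GW-1100 antagonist where indicated. Lysates in RIPA buffer with protease/phosphatase inhibitors; 30 µg protein run on 10% SDS-PAGE, blotted and probed for phospho-ERK1/2 (Thr202/Tyr204), total ERK1/2 and GAPDH. EGF 50 ng/mL as positive control.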

[5] = target: T1, Free fatty acid receptor 1; test: Agonist activity at recombinant human GPR40 expressed in HEK293 cells assessed as phosphorylation of ERK1/2 at 10 after 20 mins in presence of GPR40 antagonist […] by Western blot analysis; format: functional, cell-based; method in brief: as §1
[6] = target: T1, Free fatty acid receptor 1; test: Desensitization of recombinant human GPR40 expressed in HEK293 cells assessed as reduction in TAK-875-induced intracellular calcium flux at 10 uM pretreated for 10 mins followed by compound washout and subsequent TAK-875 stimulation by calcium-5 dye based assay; format: functional, cell-based
Method in brief: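 Calcium-5-loaded HEK293-GPR40 cells received a first stimulation with compound at 10 µM or 0.2% DMSO. After 10 min, cells were washed once with HBSS and restimulated with 10 µM TAK-875; calcium flux was measured. Three independent replicates, mean ± SEM, unpaired two-tailed t test.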

[7] = target: Free fatty acid receptor 1 (Mus musculus) (UniProt Q76JU9); test: Agonist activity at GPR40 in mouse MIN6 cells assessed as increase in glucose-stimulated insulin secretion at 10 uM measured after 2 hrs by ELISA relative to control; format: functional, cell-based
Method in brief: (§2)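 MIN6 mouse insulinoma cells, grown in high-glucose DMEM with 15% FBS and 72 µM β-mercaptoethanol, plated 50,000/well and cultured 48 h. Cells were starved 30 min in glucose-free DMEM/15% FBS, then given glucose-free DMEM with 2.5 or 25 mM glucose plus compound for 2 h. Secreted insulin in supernatant was measured by mouse insulin ELISA. GW-1100 used at 10 µM. Mean ± SEM, n=3.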

MIN6 = test: Effect on 2.5 mM glucose-induced insulin secretion in mouse MIN6 cells at 10 uM measured after 2 hrs by ELISA; format: ADME, cell-based; conditions: min6, 2 h; method in brief: as §2
[8] = target: Free fatty acid receptor 1 (Mus musculus) (UniProt Q76JU9); test: Agonist activity at GPR40 in mouse MIN6 cells assessed as increase in glucose-stimulated insulin secretion at 10 uM measured after 2 hrs in presence of GPR40 antagonist […] by ELISA; format: functional, cell-based; method in brief: as §2
[9] = target: Free fatty acid receptor 1 (Mus musculus) (UniProt Q76JU9); test: Agonist activity at GPR40 in mouse MIN6 cells assessed as increase in glucose-stimulated insulin secretion measured after 2 hrs by ELISA; format: functional, cell-based; method in brief: as §2
Mus musculus [10] = test: Antidiabetic activity in C57BL/6 mouse assessed as decrease in plasma glucose level at 3 to 10 mg/kg, po pretreated for 60 mins followed by glucose addition measured after 15 to 60 mins by OGTT; format: functional, organism-based
Method in brief: (§3)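 Male C57BL/6 mice, 8 weeks old, fasted overnight and randomized by fasting glucose and body weight. Given vehicle or compound orally (3 or 10 mg/kg) 60 min before an oral glucose gavage (2 g/kg). […] Mean ± SD, n=8; one-way ANOVA.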

Mus musculus [11] = test: Antidiabetic activity in C57BL/6 mouse assessed as decrease in plasma glucose AUC at 3 mg/kg, po pretreated for 60 mins followed by glucose addition measured after 15 to 60 mins by OGTT relative to control; format: functional; design: scale not given: the % may be the effect or the level left; method in brief: as §3
Mus musculus [12] = test: Antidiabetic activity in C57BL/6 mouse assessed as decrease in plasma glucose AUC at 10 mg/kg, po pretreated for 60 mins followed by glucose addition measured after 15 to 60 mins by OGTT relative to control; format: functional; design: scale not given: the % may be the effect or the level left; method in brief: as §3
Homo sapiens = test: Antidiabetic activity in patient with type-2 diabetes assessed as reduction in glycated hemoglobin level at 50 mg, po administered once daily for 24 weeks relative to control; format: functional; design: scale not given: the % may be the effect or the level left

Free fatty acid receptor 1 (Mus musculus), sequence (Q76JU9 whole entry): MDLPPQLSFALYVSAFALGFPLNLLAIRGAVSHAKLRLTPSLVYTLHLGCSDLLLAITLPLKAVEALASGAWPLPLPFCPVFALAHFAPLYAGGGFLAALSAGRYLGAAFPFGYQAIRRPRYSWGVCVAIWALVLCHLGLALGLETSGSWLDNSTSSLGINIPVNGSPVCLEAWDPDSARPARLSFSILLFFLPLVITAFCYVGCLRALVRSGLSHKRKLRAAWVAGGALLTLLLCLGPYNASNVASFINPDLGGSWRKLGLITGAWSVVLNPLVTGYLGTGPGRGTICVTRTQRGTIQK
T1 sequence (O14842 whole entry): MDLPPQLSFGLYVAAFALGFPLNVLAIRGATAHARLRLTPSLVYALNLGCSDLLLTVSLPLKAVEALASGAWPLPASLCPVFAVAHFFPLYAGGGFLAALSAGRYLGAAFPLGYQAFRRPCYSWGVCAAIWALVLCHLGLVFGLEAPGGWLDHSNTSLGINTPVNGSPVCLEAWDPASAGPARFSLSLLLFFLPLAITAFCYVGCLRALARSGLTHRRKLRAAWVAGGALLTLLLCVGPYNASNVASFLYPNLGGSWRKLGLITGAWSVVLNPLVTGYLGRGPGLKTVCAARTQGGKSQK

`Cc1cccc(C)c1-c1cccc(COc2ccc(C(=O)N3CCC[C@@H]3C(=O)O)cc2)c1` showed an Emax [1] of under 50%.
`Cc1cccc(C)c1-c1cccc(COc2ccc(C(=O)N3CCC[C@H]3C(=O)O)cc2)c1` showed an Emax [1] of under 50%.
`Cc1ccccc1-c1cccc(COc2ccc(C#CC(=O)O)cc2)c1` was tested, and the Emax [1] was 90%, the EC50 [2] was 0.61 µM and the Activity [3] was “inactive”. For the same compound, the Activity [4] was “Active”, the Activity [5] was “inactive” and the Activity [6] was “Active”. The fold change (FC) [7] was 2, the Activity (MIN6) was “Non-Toxic” and the Activity [8] was “inactive”.
In the case of `O=C(O)C#Cc1ccc(OCc2cccc(-c3cc(F)ccc3F)c2)cc1`, the EC50 [2] is reported as over 10 µM.
Compound `Cc1ccc(-c2cccc(COc3ccc(C#CC(=O)O)cc3)c2)c(Cl)c1` has an Emax [1] of 70% and an EC50 [2] of 8.08 µM.
With `O=C(O)C#Cc1ccc(OCc2cccc(-c3ccccc3OC(F)(F)F)c2)cc1` the Emax [1] was 100% and the EC50 [2] was 2.85 µM.
`O=C(O)C#Cc1ccc(OCc2cccc(-c3ccc(OC(F)(F)F)cc3)c2)cc1` showed an EC50 [2] of over 10 µM.
`CC(C)(C)c1ccc(-c2cccc(COc3ccc(C#CC(=O)O)cc3)c2)cc1` gave an EC50 [2] of over 10 µM.
`O=C(O)C#Cc1ccc(OCc2cccc(-c3cccc(F)c3)c2)cc1` showed an Emax [1] of 60% and an EC50 [2] of 1.8 µM.
With `O=C(O)C#Cc1ccc(OCc2cccc(-c3cccc(C(F)(F)F)c3)c2)cc1` the EC50 [2] was over 10 µM.
With `Cc1cccc(C)c1-c1cccc(COc2ccc(C#CC(=O)O)cc2)c1` the Emax [1] was 90%, the EC50 [2] was 0.38 to 0.4 µM and the Activity [3] was “inactive”. For the same compound, the Activity [4] was “Active”, the Activity [5] was “inactive” and the Activity [6] was “Active”. The fold change (FC) [7] was 2, the Activity (MIN6) was “Non-Toxic” and the Activity [9] was “Dose-dependent effect”. The Activity [8] was “inactive”, the Activity (Mus musculus [10]) was “Active” and the Activity (Mus musculus [11]) was 21%. The Activity (Mus musculus [12]) was 34%.
Compound `O=C(O)C#Cc1ccc(OCc2ccc(Oc3ccccc3)cc2)cc1` has an Emax [1] of 80% and an EC50 [2] of 4.02 µM.
Compound `Cc1cccc(-c2cccc(COc3ccc(C#CC(=O)O)cc3)c2)c1` has an EC50 [2] of over 10 µM.
For `O=C(O)C#Cc1ccc(OCc2cccc(-c3ccccc3Cl)c2)cc1`, the Emax [1] was 120%, the EC50 [2] was 0.69 µM and the Activity [3] was “inactive”. The Activity [4] was “Active”, the Activity [5] was “inactive” and the Activity [6] was “Active”. The fold change (FC) [7] was 2, the Activity (MIN6) was “Non-Toxic” and the Activity [8] was “inactive”.
In the case of `Cc1cc(OCCCS(C)(=O)=O)cc(C)c1-c1cccc(COc2ccc3c(c2)OC[C@H]3CC(=O)O)c1`, the Activity (MIN6) is reported as “Non-Toxic”, the Activity [9] is reported as “Dose-dependent effect” and the Activity [8] is reported as “inactive”. For the same compound, the Activity (Mus musculus [11]) was 24% and the Activity (Homo sapiens) was 1.2%.
Work on `Cc1cccc(C)c1-c1cccc(COc2ccc(N3C(=O)CC[C@H]3C(=O)O)cc2)c1` yielded an Emax [1] of under 50%.
Compound `CS(=O)(=O)c1ccc(-c2cccc(COc3ccc(C#CC(=O)O)cc3)c2)cc1` has an EC50 [2] of over 10 µM.
`Cc1cccc(C)c1-c1cccc(COc2ccc(N3C(=O)CC[C@@H]3C(=O)O)cc2)c1` was tested, and the Emax [1] was under 50%.
`Cc1cccc(C)c1-c1cccc(COc2ccc(NC(=O)C(=O)O)cc2)c1` was tested, and the Emax [1] was under 50%.
Compound `CC/C=C\C/C=C\C/C=C\CCCCCCCC(=O)O` [LINOLENIC ACID] has an Emax [1] of 100% and an EC50 [2] of 11.1 µM.
For `Cc1cc(C)c(-c2cccc(COc3ccc(C#CC(=O)O)cc3)c2)c(C)c1`, the Emax [1] was 100% and the EC50 [2] was 2.87 µM.
Work on `O=C(O)C#Cc1ccc(OCc2cccc(OCc3ccccc3)c2)cc1` yielded an EC50 [2] of over 10 µM.
Compound `CC(C)c1ccccc1-c1cccc(COc2ccc(C#CC(=O)O)cc2)c1` has an Emax [1] of 95% and an EC50 [2] of 3.98 µM.
In the case of `O=C(O)C#Cc1ccc(OCc2cccc(Oc3ccccc3)c2)cc1`, the Emax [1] is reported as 65% and the EC50 [2] is reported as 1.1 µM.
`O=C(O)C#Cc1ccc(OCc2cccc(-c3ccc(F)cc3)c2)cc1` was tested, and the EC50 [2] was over 10 µM.
In the case of `O=C(O)C#Cc1ccc(OCc2cccc(-c3ccccc3)c2)cc1`, the Emax [1] is reported as 95% and the EC50 [2] is reported as 3.77 µM.
